Results pooled from the literature.
Each line is one published result; the experiments were not run side by side. ≈ marks a conversion by molar mass, not a printed value.
Read-out: microbial growth

| Compound | organism | test | test system | conditions | MIC [µg/mL] |
| --- | --- | --- | --- | --- | --- |
| O=C(O)c1cn(C2CC2)c2cc(N3CCNCC3)c(F)cc2c1=O | Mycobacterium intracellulare | resazurin | ATCC23068 | – | 1 (≈ 3.02 µM) |
| O=C(O)c1cccc(-n2c(/C=C/c3ccc(F)cc3)nc3ccncc3c2=O)c1 | Enterococcus faecium | broth dilution | NCTC7171 | – | > 128 |
| O=[N+]([O-])c1ccc(-c2nc(-c3ccc(Oc4ccccc4)cc3)no2)cc1 | Enterococcus faecium | broth dilution | – | 24 h | > 32 |
| O=C(O)c1cn(C2CC2)c2cc(N3CCNCC3)c(F)cc2c1=O | Mycobacterium intracellulare | broth dilution | ATCC23068 | – | 0.63 (≈ 1.9 µM) |
| O=C(O)c1cccc(-n2c(/C=C/c3ccc(C#CCO)cc3)nc3ccccc3c2=O)c1 | Enterococcus faecium | broth dilution | NCTC7171 | – | > 128 |
| C[C@@H](O)[C@H]1C(=O)N2C(C(=O)O)=C(S[C@@H]3CN[C@H](C(=O)N(C)C)C3)[C@H](C)[C@H]12 | Citrobacter freundii | broth dilution | – | clinical isolate | > 64 |
| NC(=O)c1cccc(-n2c(/C=C/c3ccc(F)cc3)nc3ccccc3c2=O)c1 | Enterococcus faecium | broth dilution | NCTC7171 | – | > 128 |
| CC(C)Oc1c(NC(=O)c2ccc(NC(=O)[C@H](CC(N)=O)NC(=O)c3ccc(NC(=O)c4ccc(C#N)cn4)cc3)cc2)ccc(C(=O)Nc2ccc(C(=O)O)cc2)c1O | Citrobacter freundii | – | DSM30039 | – | ≤ 0.03 |
| CC(C)Nc1cccc(-n2c(/C=C/c3ccc(C#N)cc3)nc3ccccc3c2=O)c1 | Enterococcus faecium | broth dilution | NCTC7171 | – | > 128 |
| Nc1ccc(-c2nc(-c3ccc(Oc4ccccc4)cc3)no2)cc1 | Enterococcus faecium | broth dilution | – | 24 h | > 32 |
| O=C(O)c1cn(C2CC2)c2cc(N3CCNCC3)c(F)cc2c1=O | Citrobacter freundii | – | DSM30039 | – | ≤ 0.03 |
| O=C(O)Cc1ccccc1Oc1ccc(-c2noc(-c3ccc(O)cc3)n2)cc1 | Enterococcus faecium | broth dilution | – | 24 h | > 32 |
| CO[C@@H](C(N)=O)[C@H](NC(=O)c1ccc(NC(=O)c2ccc(C#N)cc2)cc1)C(=O)Nc1ccc(C(=O)Nc2ccc(C(=O)Nc3ccc(C(=O)O)cc3)c(O)c2OC(C)C)cc1 | Citrobacter freundii | – | DSM30039 | – | ≤ 0.03 |
| O=C(O)COc1cccc(Oc2ccc(-c3noc(-c4ccc(O)cc4)n3)cc2)c1 | Enterococcus faecium | broth dilution | – | 24 h | > 32 |
| C/C(=C\c1ccc(C#N)cc1)C(=O)Nc1ccc(C(=O)N[C@@H](CC(N)=O)C(=O)Nc2ccc(C(=O)Nc3ccc(C(=O)Nc4ccc(C(=O)O)cc4)c(O)c3OC(C)C)cc2)cc1 | Citrobacter freundii | – | DSM30039 | – | 0.06 (≈ 0.0704 µM) |
